Data on two compounds can be found in ChEMBL document CHEMBL4028848, “Discovery of N-{4-[5-(4-Fluorophenyl)-3-methyl-2-methylsulfanyl-3H-imidazol-4-yl]-pyridin-2-yl}-acetamide (CBS-3595), a Dual p38α MAPK/PDE-4 Inhibitor with Activity against TNFα-Related Diseases” (J Med Chem, 2017).

Calls of active or inactive are those of the source.

For one data set, the system named is Saccharomyces cerevisiae. Description: Inhibition of yeast CK1 at 10 uM relative to control.
The target of data set [1] is Dual specificity mitogen-activated protein kinase kinase 4 (Homo sapiens) (UniProt P45985). Kind of data set: Inhibition of MKK4 (unknown origin) at 10 uM relative to control.
Data set [2] deals with CDK3/Cyclin E (Homo sapiens) (UniProt P24864+Q00526). Kind of data set: Inhibition of CDK3/cyclinE (unknown origin) at 10 uM relative to control. The format is protein-complex assay.
The test system of data set [3] is Liver. Description: Drug metabolism in human liver microsomes assessed as 4-(4-(4-fluorophenyl)-1-methyl-2-(methylsulfinyl)-1H-imidazol-5-yl)pyridin-2-amine formation at 10 to 100 uM. The format is ADME, microsome. A digest of the protocol:
(§1)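 Test compound incubated at 10, 30 and 100 μM with liver microsomes from rat, Cynomolgus monkey or human, and metabolites monitored.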

In data set [4] the test system is Liver. Description: Drug metabolism in human liver microsomes assessed as N-(4-(4-(4-fluorophenyl)-1-methyl-2-(methylsulfinyl)-1H-imidazol-5-yl)pyridin-2-yl)acetamide formation at 10 to 100 uM. The format is ADME, microsome. A digest of the protocol: as §1
In data set [5] the test system is Rattus norvegicus. Kind of data set: In vivo inhibition of P38 MAPKalpha in Lewis rat assessed as decrease in LPS-stimulated TNFalpha level in serum at 10 mg/kg, po pretreated for 1 hrs followed by LPS addition measured after 1.5 hrs post dose. The format is functional, organism-based. The method, boiled down: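 Lewis rats, n = 8/group: females dosed orally at 10 mg/kg at −1, −3 or −5 h relative to LPS challenge, plus one male group dosed at −1 h. Male and female vehicle controls were given at −1 h. Serum TNFα was measured after LPS and compared with vehicle.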

Data set [6] concerns Mus musculus. Kind of data set: In vivo inhibition of P38 MAPKalpha in BALB/c mouse assessed as decrease in LPS/GalN-stimulated TNFalpha level in plasma at 30 mg/kg, po administered via gavage pretreated for 1 hr followed by LPS/GalN addition measured after 1.5 hrs relative to control. The format is functional. The method, boiled down:
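Male BALB/c mice, n = 6/group, given 3, 10 or 30 mg/kg orally by gavage 1 h before i.p. D-GalN (500 mg/kg) plus LPS (1.5 μg/kg). Blood was taken by cardiac puncture and plasma TNFα measured against a vehicle-only control.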

Data set [7] concerns Rattus norvegicus. Description: Antiarthritic activity in Lewis rat assessed as decrease in collagen-induced arthritic score at 50 mg/kg, po qd administered for 10 days. The format is functional, organism-based. The method, boiled down:
(§2)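 Collagen-induced arthritis in male Lewis rats (5–6 per group). Groups received vehicle, dexamethasone 1 mg/kg, test item 50 mg/kg once daily, or 25 mg/kg twice daily for 10 days. Body weight, arthritic score and paw volume were monitored, and serum COMP was measured at the end.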

Data set [8] concerns Rattus norvegicus. Description: Antiarthritic activity in Lewis rat assessed as change in paw volume at 50 mg/kg, po qd administered for 10 days. The format is functional, organism-based. The method, boiled down: as §2
In data set [9] the test system is Rattus norvegicus. Kind of data set: Antiarthritic activity in Lewis rat assessed as collagen oligomeric matrix protein level in serum at 25 mg/kg, po bid administered for 10 days (Rbv = 0.17 +/- 0.02 U/l). The format is functional. A digest of the protocol:
as §2

Data set [10] has as its system Mus musculus. Kind of data set: Antiarthritic activity in human TNF transgenic mouse model assessed as reduction in bone erosion at 20 to 50 mg/kg/day, po for 10 weeks. The format is functional, organism-based. A digest of the protocol:
(§3)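 Heterozygous human TNF transgenic mice (8 per group) were dosed orally for ten weeks with 20 or 50 mg/kg/day as a methylcellulose suspension, alongside vehicle and infliximab i.p. controls. Joint swelling and grip strength were scored weekly, and hind paws were examined histologically at the end.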

Data set [11] deals with Mus musculus. Kind of data set: Antiarthritic activity in human TNF transgenic mouse model assessed as reduction in cartilage damage at 20 to 50 mg/kg/day, po for 10 weeks. The format is functional, organism-based. A digest of the protocol: as §3
The nature of data set [12]: Half life in mongrel dog at 30 mg/kg, po by LC-MS/MS analysis. The format is ADME, organism-based, Canis lupus familiaris. The following applies: in vivo. A digest of the protocol:
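Oral single-dose PK; plasma concentrations of parent and metabolite measured. Dogs: blood sampled 0.25 to 24 h after dosing. Humans: healthy subjects, placebo-controlled single-blind randomized consecutive dosing, plasma sampled predose and 0.25–36 h post dose. 10 mg also given fasting and fed in crossover. Parameters derived from individual concentration–time profiles.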

Data set [13] can be described thus: AUC (0 to t) in mongrel dog at 30 mg/kg, po by LC-MS/MS analysis. The format is ADME, organism-based, Canis lupus familiaris. Particulars: in vivo. The method, boiled down:
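Two mongrel dogs received a single oral dose of 30 mg/kg. Blood was sampled from 0.25 to 24 h and plasma parent concentrations were determined.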

Data set [14] is described as follows: Cmax in Beagle dog at 40 mg/kg, po by LC-MS/MS analysis. The format is ADME, organism-based, Canis lupus familiaris. Also noted: dose 40 mg/kg, route oral. Particulars: in vivo. The method, boiled down:
(§4)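 Toxicokinetics from a maximum-tolerated-dose study in four Beagle dogs given 40 mg/kg orally. Plasma levels of both parent and its predominant metabolite were monitored.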

Data set [15] in a line: Half life in cynomolgus monkey at 20 mg/kg, po measured on day 1 and 27 post dose by LC-MS/MS analysis. The format is ADME, organism-based, Macaca fascicularis. Particulars: in vivo. A digest of the protocol: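 Cynomolgus monkeys were dosed orally at 6, 12 and 20 mg/kg daily in a 4-week toxicity study. Blood was sampled from 0.5 to 24 h post dose on days 1 and 27. Individual profiles of parent and metabolite gave Tmax, Cmax, T1/2 and AUC0–24.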

In data set [16] the test system is Rattus norvegicus. Kind of data set: Toxicity in single po dosed rat assessed as effect on respiratory rate at 30 mg/kg, po administered as single dose. The format is organism-based. Particulars: in vivo.
The test system of data set [17] is Rattus norvegicus. Kind of data set: Toxicity in rat assessed as excessive defecation at 30 to 300 mg/kg, po administered as single dose. The format is organism-based. The following applies: in vivo.
In the next data set the test system is Cynomolgus monkey. Description: Toxicity in cynomolgus monkey assessed as induction of trchycardia at 6 to 20 mg/kg, po measured after 0.5 to 6 hrs post dose. The format is organism-based, Macaca fascicularis. The following applies: in vivo.
Data set [18] deals with Rattus norvegicus. Kind of data set: Toxicity in Sprague-Dawley rat assessed as increase in piloerection at 150 mg/kg, po administered via gavage for daily 28 days followed by 2 weeks off without dosing. The format is organism-based. Particulars: in vivo.
Data set [19] has as its system Rattus norvegicus. Description: Toxicity in Sprague-Dawley rat assessed as increase in hunched posture at 150 mg/kg, po administered via gavage for daily 28 days followed by 2 weeks off without dosing. The format is organism-based. Particulars: in vivo.
The test system of another data set is Escherichia coli. Description: Genotoxicity in Escherichia coli in presence of S9 fraction by Ames test. The format is toxicity. A digest of the protocol: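 Bacterial reverse mutation (Ames) test in S. typhimurium and E. coli strains, run with and without S9 mix.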
For orientation: The Ames test uses bacterial strains that need an amino acid and regain growth without it when mutated back.

Data set [20] can be described thus: Drug metabolism in human urine assessed as 4-(4-(4-fluorophenyl)-1-methyl-2-(methylsulfinyl)-1H-imidazol-5-yl)pyridin-2-amine formation at 10 to 50 mg, po administered as single dose after 36 hrs. The format is ADME, organism-based. The following applies: in vivo. The method, boiled down:
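Healthy subjects, single oral dose. Urine collected at 0–6, 6–12, 12–24 and 24–36 h post dose and analysed for parent and metabolite. Excreted amount expressed relative to administered dose.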

A short description of data set [21]: Drug metabolism in human primary hepatocytes assessed as CBS-3733 formation at 10 to 100 uM. The format is ADME, cell-based, Hepatocyte.
Data set [22] concerns the target Rho-associated protein kinase 2 (Homo sapiens) (UniProt O75116). Description: Inhibition of ROCK-2 (unknown origin) at 10 uM.
The target of data set [23] is Mitogen-activated protein kinase 12 (Homo sapiens) (UniProt P53778). Kind of data set: Inhibition of p38MAPK gamma (unknown origin) at 10 uM relative to control.
A further data set relates to Canis familiaris. Description: Cmax in Beagle dog assessed as 4-(4-(4-fluorophenyl)-1-methyl-2-(methylsulfinyl)-1H-imidazol-5-yl)pyridin-2-amine level at 40 mg/kg, po by LC-MS/MS analysis. The format is ADME, organism-based, Canis lupus familiaris. Also noted: dose 40 mg/kg, route oral. Particulars: in vivo. The method, boiled down: as §4

Chain of Dual specificity mitogen-activated protein kinase kinase 4 (Homo sapiens) (P45985 whole entry): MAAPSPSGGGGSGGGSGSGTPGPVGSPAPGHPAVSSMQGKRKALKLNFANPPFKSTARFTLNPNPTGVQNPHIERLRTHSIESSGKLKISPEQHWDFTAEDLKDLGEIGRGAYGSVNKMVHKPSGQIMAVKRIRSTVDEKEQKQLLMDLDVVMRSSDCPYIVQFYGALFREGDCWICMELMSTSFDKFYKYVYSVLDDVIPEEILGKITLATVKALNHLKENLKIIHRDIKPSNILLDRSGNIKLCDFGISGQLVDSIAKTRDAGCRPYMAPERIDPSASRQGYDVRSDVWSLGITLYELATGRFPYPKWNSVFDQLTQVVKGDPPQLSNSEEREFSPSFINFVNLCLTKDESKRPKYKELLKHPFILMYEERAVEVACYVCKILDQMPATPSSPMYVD
Chain of Mitogen-activated protein kinase 12 (Homo sapiens) (P53778 whole entry): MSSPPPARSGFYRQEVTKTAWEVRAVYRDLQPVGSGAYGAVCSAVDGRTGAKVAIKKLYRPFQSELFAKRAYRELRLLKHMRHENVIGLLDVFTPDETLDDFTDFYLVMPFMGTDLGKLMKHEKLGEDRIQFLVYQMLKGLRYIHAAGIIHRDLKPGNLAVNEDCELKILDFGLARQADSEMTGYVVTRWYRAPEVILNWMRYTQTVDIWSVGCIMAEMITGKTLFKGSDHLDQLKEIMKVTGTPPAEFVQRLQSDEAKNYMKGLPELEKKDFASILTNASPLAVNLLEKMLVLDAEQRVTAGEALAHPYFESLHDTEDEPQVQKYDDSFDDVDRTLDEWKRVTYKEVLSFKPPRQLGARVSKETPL
Chain of CDK3/Cyclin E (Homo sapiens) (P24864 whole entry, looked up): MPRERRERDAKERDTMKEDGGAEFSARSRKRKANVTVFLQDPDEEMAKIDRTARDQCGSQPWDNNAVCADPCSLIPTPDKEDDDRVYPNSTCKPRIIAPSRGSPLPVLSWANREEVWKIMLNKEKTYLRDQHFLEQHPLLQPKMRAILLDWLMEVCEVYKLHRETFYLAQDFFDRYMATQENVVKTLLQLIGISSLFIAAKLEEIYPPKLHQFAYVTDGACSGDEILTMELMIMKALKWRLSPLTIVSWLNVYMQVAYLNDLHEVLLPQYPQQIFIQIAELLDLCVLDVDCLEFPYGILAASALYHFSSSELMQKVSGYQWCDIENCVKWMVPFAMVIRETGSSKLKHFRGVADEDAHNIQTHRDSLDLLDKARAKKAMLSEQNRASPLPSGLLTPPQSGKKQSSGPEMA
Chain of CDK3/Cyclin E (Homo sapiens) (Q00526 whole entry, looked up): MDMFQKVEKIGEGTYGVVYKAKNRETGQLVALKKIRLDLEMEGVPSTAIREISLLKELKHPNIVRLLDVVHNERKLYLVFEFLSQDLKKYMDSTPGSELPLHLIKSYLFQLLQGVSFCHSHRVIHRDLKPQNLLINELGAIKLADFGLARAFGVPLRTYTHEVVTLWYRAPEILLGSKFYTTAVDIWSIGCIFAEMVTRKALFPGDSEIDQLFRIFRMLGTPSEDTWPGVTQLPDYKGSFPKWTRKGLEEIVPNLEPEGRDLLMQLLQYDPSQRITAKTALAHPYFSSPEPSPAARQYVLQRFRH
Chain of Rho-associated protein kinase 2 (Homo sapiens) (O75116 whole entry, looked up): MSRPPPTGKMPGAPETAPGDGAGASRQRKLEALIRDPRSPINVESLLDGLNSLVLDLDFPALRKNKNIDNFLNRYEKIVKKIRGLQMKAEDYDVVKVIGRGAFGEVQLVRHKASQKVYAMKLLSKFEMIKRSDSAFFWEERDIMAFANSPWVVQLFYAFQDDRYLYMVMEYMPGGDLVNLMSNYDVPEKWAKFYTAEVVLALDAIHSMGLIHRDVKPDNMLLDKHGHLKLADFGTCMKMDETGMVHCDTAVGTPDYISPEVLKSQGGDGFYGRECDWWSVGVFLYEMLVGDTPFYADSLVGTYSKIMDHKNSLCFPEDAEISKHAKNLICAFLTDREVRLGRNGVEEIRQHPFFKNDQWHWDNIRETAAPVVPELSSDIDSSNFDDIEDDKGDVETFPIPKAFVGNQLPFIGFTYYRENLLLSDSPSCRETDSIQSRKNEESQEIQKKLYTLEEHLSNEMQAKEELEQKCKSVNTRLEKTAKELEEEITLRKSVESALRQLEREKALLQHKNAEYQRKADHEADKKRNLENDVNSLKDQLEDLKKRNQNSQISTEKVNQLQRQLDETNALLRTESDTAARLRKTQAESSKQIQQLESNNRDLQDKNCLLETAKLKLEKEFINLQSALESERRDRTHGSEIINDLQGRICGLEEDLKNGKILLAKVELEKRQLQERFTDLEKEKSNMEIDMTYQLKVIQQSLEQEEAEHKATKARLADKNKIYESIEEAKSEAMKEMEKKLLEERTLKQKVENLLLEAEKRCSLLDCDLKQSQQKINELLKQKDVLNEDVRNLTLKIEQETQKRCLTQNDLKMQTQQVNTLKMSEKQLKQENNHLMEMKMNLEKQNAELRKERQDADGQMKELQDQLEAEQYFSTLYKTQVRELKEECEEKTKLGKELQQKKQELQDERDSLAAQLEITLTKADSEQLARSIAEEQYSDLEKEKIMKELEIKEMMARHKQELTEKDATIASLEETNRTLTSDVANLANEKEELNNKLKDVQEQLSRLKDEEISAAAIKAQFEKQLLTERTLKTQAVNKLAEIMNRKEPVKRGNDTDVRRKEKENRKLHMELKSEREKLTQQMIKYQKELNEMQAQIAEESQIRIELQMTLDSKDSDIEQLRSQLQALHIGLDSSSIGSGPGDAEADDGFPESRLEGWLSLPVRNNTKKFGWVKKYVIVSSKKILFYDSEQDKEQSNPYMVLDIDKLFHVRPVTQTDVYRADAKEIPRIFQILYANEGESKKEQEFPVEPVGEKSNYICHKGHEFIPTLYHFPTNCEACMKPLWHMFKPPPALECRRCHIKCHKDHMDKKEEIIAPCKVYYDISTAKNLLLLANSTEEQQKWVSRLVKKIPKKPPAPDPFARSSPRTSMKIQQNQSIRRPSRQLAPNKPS

As to `CC(=O)Nc1cc(-c2c(-c3ccc(F)cc3)nc([S+](C)[O-])n2C)ccn1` (configuration not stated), the results for the inhibition (in the data set with Saccharomyces cerevisiae; in [1]; in data set [2]) were 97%, 37% and 55%, respectively. The Drug metabolism entry (with Liver [3]; in the data set with Liver [4]; in [21]) was “Metabolite_Detected” in each case. For the same compound, the inhibition result in the data set with Rattus norvegicus [5] is “Active”. Also, the inhibition in vivo at 30 mg/kg in the data set with Mus musculus [6] worked out at 95%. Further, the outcome in the data set on Rattus norvegicus [7], in the data set with Mus musculus [10] and in the data set with Mus musculus [11] was Active. Also, the outcome with Rattus norvegicus [8] was inactive. Further, the Activity with Rattus norvegicus [9] is on record as 0.08 U/L; in the data set on Rattus norvegicus [16] it was “Non-Toxic”; with Rattus norvegicus [17], “Toxic”; with Cynomolgus monkey it was “Toxic”; in the data set with Rattus norvegicus [18], “Toxic”; in the data set with Rattus norvegicus [19], “Toxic”. Moreover, the Activity entry in the data set with Escherichia coli was “Non-Toxic”. In addition, the figures for the half-life in data set [12] and in data set [15] were 3.85 h and 4.8 h, respectively. The compound also had an AUC(0-t) in data set [13] of 95 µM·h. Also, the Cmax in data set [14] is 15.6 µM. For the same compound, the Drug excretion in data set [20] came to 6 %ID.
For `Cn1c([S+](C)[O-])nc(-c2ccc(F)cc2)c1-c1ccnc(N)c1` (configuration not stated), the inhibition result in data set [22] and in [23] was “inactive” in each case. In addition, the Cmax with Canis familiaris was 5.1 µM.

As a reminder, the inhibition is the share of the control response that was lost under treatment. The inhibition in vivo is the relative decrease from the control value, in per cent. The term half-life denotes the time needed for the level to fall by half in the phase considered. Broadly, the AUC(0-t) is exposure summed from dosing to a finite time, without extrapolation to infinity. As a reminder, the Cmax is the peak of the concentration-time curve.
